# Screening results: PubChem, several laboratories
# ADAM17 inh: ADAM17 inhibition, QFRET primary screen. recombinant ADAM17, EDANS/DABCYL FRET peptide cleavage. P78536. 370,000 tested, 0.83% active. AID 720648. inhibition, % at 6.95 µM;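 active means inhibition above the mean of compounds lying between control limits plus 3 SD, set per campaign, cut at about 8.5% in these data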;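 further: 0% = DMSO-only wells as the low control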
# Target sequence (P78536 215-824 limits assumed): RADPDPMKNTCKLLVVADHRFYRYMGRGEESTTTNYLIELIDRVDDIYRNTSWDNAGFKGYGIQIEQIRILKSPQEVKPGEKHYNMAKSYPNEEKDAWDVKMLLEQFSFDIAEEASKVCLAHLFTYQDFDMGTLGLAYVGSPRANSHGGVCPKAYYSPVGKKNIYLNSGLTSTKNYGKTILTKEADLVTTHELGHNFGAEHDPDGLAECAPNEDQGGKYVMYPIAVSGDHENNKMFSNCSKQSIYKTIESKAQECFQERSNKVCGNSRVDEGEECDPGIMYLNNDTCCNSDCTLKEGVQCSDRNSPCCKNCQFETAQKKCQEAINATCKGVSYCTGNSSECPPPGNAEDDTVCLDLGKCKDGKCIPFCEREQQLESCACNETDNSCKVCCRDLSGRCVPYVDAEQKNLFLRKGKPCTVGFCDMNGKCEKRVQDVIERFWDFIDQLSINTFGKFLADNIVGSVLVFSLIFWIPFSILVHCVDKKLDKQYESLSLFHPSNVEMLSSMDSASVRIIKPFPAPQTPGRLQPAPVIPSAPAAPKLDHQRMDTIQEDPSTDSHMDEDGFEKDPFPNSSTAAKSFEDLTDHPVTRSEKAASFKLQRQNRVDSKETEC
# KLK7 zymogen act: proKLK7 (human) activation, primary screen; P49862; purified proKLK7, EDANS-DABCYL substrate fluorescence; 100% is mature enzyme control, 0% vehicle; activation, % at 7 µM; 370,000 tested, 0.9% active;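 active means activation above the mean of all tested compounds plus 3 SD, computed per campaign excluding outliers beyond control limits, cut at about 13% in these data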
# NR2E3 ag-1: activates human NR2E3 receptor; 360,000 tested, 0.35% active; CHO-S Gal4-NCOR/VP16-NR2E3 two-hybrid, luciferase; Q9Y5X4; inhibition of corepressor binding, % at 3.98 µM;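 active means inhibition above the mean of all tested compounds plus 3 SD, cut at about 70% in these data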;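 further: 0% = DMSO with NR2E3 transfected cells and 100% = cells lacking NR2E3 construct; higher means lower luciferase signal from less NR2E3 corepressor binding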
# NR2E3 ag-2: NR2E3 (human) agonism | GST-NR2E3/biotin-RetCOR TR-FRET, 1536-well | inhibition of corepressor binding, % at 4.78 µM | Q9Y5X4 | 320,000 tested, 0.12% active;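 active means percent inhibition above the cutoff of mean plus 3 SD of all tested compounds, set per screening campaign, cut at about 20% in these data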;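 further: 0% = DMSO wells and 100% = biotin wells as full block of FRET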
#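 Material: NR2E3–RetCOR corepressor complex / Incubation: Compound–protein incubation for 5 h at 4 °C / Dosing: compound at 4.8 µM, single dose / Detection: time-resolved FRET / Benchmarks: high control biotin, low control 0.6% DMSO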
# JMJD2C inh: inhibitors of human GASC-1 (JMJD2C) demethylase; Q9H3R0; GST-JMJD2C(1-420) H3K9me3 demethylation, DELFIA europium; inhibition, % at 2.35 µM; 330,000 tested, 0.069% active; AID 2099;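 active means more than half of a compound's replicate wells show inhibition beyond 50%, single wells judged on their own value; inconclusive means some, but no more than half, of replicates pass 50% inhibition; inactive means no replicate passes 50% inhibition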;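 further: signal counts dimethyl H3K9 product captured on neutravidin plate; 0% = median of DMSO wells and 100% = 0.3 times that DMSO median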
# ADAM10 inh: inhibits human ADAM10 | O14672 | 370,000 tested, 0.62% active | inhibition, % at 7 µM | recombinant ADAM10, EDANS/DABCYL FRET peptide cleavage, 3 h;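 active means inhibition above a per-campaign cutoff equal to the mean of compounds falling between control-based bounds plus 3 SD, cut at about 20% in these data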;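 further: 0% = DMSO wells while the 100% control is not disclosed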
# proKLK7 act conf: proKLK7 activation, confirmation; shares compounds with KLK7 zymogen act; purified proKLK7, EDANS-DABCYL substrate fluorescence; scaled: vehicle 0, mature enzyme 100; activation, % at 7 µM; 3,200 tested, 68% active; AID 686949;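 active means activation, as change over the incubation, above the mean of all tested compounds plus 3 SD, cut at about 13% in these data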
# EDANS-DABCYL int: counter-screen for kallikrein-7 activators: EDANS-DABCYL optical interference | AID 686952 | 3,200 tested, 80% active | shares compounds with KLK7 zymogen act | activation, % at 7 µM | EDANS-DABCYL substrate fluorescence interference, no enzyme, 4 h; solvent 0%, active enzyme control 100%;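 active means activation above the all-compound mean plus 3 SD, ignoring values outside control-based bounds, cut at about 4.8% in these data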;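 further: value is the 4 h activation minus the activation read at time zero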
# EDANS interf: counter-screen for kallikrein-7 activators: EDANS-DABCYL interference, dose response; shares compounds with KLK7 zymogen act; EDANS-DABCYL peptide fluorescence interference, no enzyme; EC50, µM; 250 tested, 20% active; AID 720493;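 active means compounds that raise the fluorescence signal in this interference counterscreen, with EC50 at or below 10 µM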;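 further: intact quenched peptide substrate alone read at 355 nm excitation and 520 nm emission; signal is fluorescence gain from T0 to T4 after four hours at room temperature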
# * marks the source's active call; other numbers are inactive results; i = inactive; ? = inconclusive; · = not tested or not shown. This is a sample that favours compounds with a hit; in the whole collection about 2.5% have one here.
SMILES,ADAM17 inh,KLK7 zymogen act,NR2E3 ag-1,NR2E3 ag-2,JMJD2C inh,ADAM10 inh,proKLK7 act conf,EDANS-DABCYL int,others
CNC(=S)N1N=C(c2ccc(Br)cc2)CC1c1ccc(N(C)C)cc1 (stereo unspecified),4.2,-3.7,9.7,-6.3,14.4,16.9,·,·,
COc1ccc(C2Nc3ccccc3C(=O)N2NS(C)(=O)=O)c(OC)c1 (stereo unspecified),-253.1,68.6*,-23.0,-2.3,-10.9,i,10.6,15.1*,
O=S(=O)(/N=C(/Nc1cccc2ccccc12)c1ccc(F)cc1)c1ccccc1,4.1,0.7,-17.8,1.9,0.9,18.5,·,·,
CC(NC(=O)OC(C)(C)C)C(=O)Oc1ccc2ccc(=O)oc2c1 (stereo unspecified),i,89.4*,-9.6,1.4,·,i,466.5*,445.2*,
Cc1ccc(NC(=O)C2CCCC2)c(Br)c1,-8.3,0.2,-4.0,5.0,4.2,5.3,·,·,
COc1ccc(NC(=S)Nc2cc(S(=O)(=O)N3CCCCC3)ccc2OC)cc1,·,·,·,-2.8,-1.3,·,·,·,
CC(C)c1ccc(Nc2nc(N3CCOCC3)nc(N3CCOCC3)n2)cc1,4.5,0.6,-32.0,·,·,-1.1,·,·,
Cc1nc2nc(-c3cccs3)cn2nc1C,-193.7,68.2*,-31.0,0.5,-6.3,i,67.7*,66.3*,
O=C(CNC(=O)OCc1ccccc1)Oc1ccc2ccc(=O)oc2c1,i,56.1*,-20.2,-3.9,4.5,i,183.1*,261.2*,
Nc1ccc2nc(-c3cccs3)[nH]c2c1,i,73.0*,-96.5,-1.2,1.3,i,67.1*,69.2*,
CCN(CC)CCN1C(=O)c2ccccc2NC1c1ccccc1F (stereo unspecified),-330.9,73.6*,-2.2,-1.3,-0.9,i,26.1*,37.6*,
O=c1cc(N2CCCC2)c2ccccc2o1,-3.8,-0.3,-21.3,1.8,26.7,5.8,·,·,
CC(C)NS(=O)(=O)c1ccc(Oc2ncc(C(F)(F)F)cc2Cl)cc1,7.5,0.6,3.7,-0.5,?,11.9,·,·,
CS(=O)(=O)NN1C(=O)c2ccccc2NC1c1cccc(O)c1 (stereo unspecified),-283.1,62.9*,4.2,-0.9,-22.7,i,17.1*,18.7*,
C(=N\Nc1ncnc2sc3c(c12)CCC3)/c1ccncc1,-0.7,0.3,17.8,-3.5,-19.2,-3.0,·,·,
CCOCC(=O)Nc1ccc(-c2cn3cccnc3n2)cc1,i,39.0*,-7.1,-3.1,-6.0,i,67.1*,78.8*,
Cc1nnsc1C(=O)NC1CCCc2c1cnn2-c1cc(F)cc(F)c1 (stereo unspecified),-2.4,-0.5,4.1,-0.7,3.5,-6.0,·,·,
CCN(c1cccc(C)c1)S(=O)(=O)c1ccc2c3c(cccc13)C(=O)N2,-7.0,-1.4,-20.8,-1.5,1.9,-15.3,·,·,
Cc1ccc(-c2noc(CCC(=O)NCC3CCCO3)n2)cc1 (stereo unspecified),-4.5,0.1,14.8,3.0,-6.1,0.4,·,·,
Cc1nc2nc(-c3ccc(Cl)cc3)cn2nc1C,-251.9,53.1*,-141.5,2.5,4.8,i,74.9*,78.8*,
CCNC(=O)C[C@H]1CC[C@H]2[C@@H](COc3ccc(NC(=O)c4ccc5c(c4)OCO5)cc3C(=O)N2C)O1,-16.2,-0.1,·,·,·,18.4,·,·,
Cc1cccc(C2Nc3ccccc3C(=O)N2CCc2ccccc2)n1 (stereo unspecified),-465.9,20.9*,-31.1,1.6,0.7,i,6.2,10.6*,
